Results on three molecules are retold here after article PMC11659308 (Communications Chemistry, 2024).

Data set [1] can be described thus: Asn-Gly isomerisation kinetics followed by time-dependent 1D 1H-NMR. As to conditions: for k2 (Suc→β-Asp) / k3 (Suc→α-Asp) / t1/2, half-life of the Asn species: 1H-NMR time course, 50 mM Na2HPO4 buffer; for k2 (Suc→β-Asp) / k3 (Suc→α-Asp): COPASI fit; for t1/2, half-life of the Asn species: chemical stability. Format: physicochemical. The method in brief:
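Acetylated Asn-Gly-Xxx-Ala amide tetrapeptide (~1 mg) in 50 mM (final) Na2HPO4 with D2O and DSS/NaN3. pH set with 0.1 M HCl/NaOH. Heated samples sonicated 1 min. 1D 1H spectra at 5–120 min and beyond, until reactant fell below ~10%. COSY/TOCSY assignment. Relative integrals fitted to Asn→Suc (irreversible), Suc⇌β-Asp and Suc⇌α-Asp kinetic model.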

For data set [2] the following is noted: estimated; cited from earlier work.
For data set [3] the following is noted: native versus reduced and unfolded forms; cited from earlier work.

Peptide text beside a SMILES is read from it.

As for `CC(=O)N[C@@H](CC(N)=O)C(=O)NCC(=O)N[C@@H](CCCCN)C(=O)N[C@@H](C)C(N)=O` [-NGKA-] (Ac-NGKA-NH2), the “k2 (Suc→β-Asp)” value worked out at 0.334 h⁻¹ in data set [1] (pH 7.4, 28 °C); 0.643 h⁻¹ in data set [1] (pH 7.4, 37 °C); 2.30 h⁻¹ in data set [1] (pH 7.4, 46 °C); 4.00 h⁻¹ in data set [1] (pH 7.4, 55 °C). For the same molecule, the “k3 (Suc→α-Asp)” value in data set [1] (pH 7.4, 28 °C) stood at 0.174 h⁻¹; in data set [1] (pH 7.4, 37 °C), 0.255 h⁻¹; in data set [1] (pH 7.4, 46 °C), 1.150 h⁻¹; in data set [1] (pH 7.4, 55 °C), 0.134 h⁻¹. In addition, the “t1/2, half-life of the Asn species” value in data set [1] (pH 7.4, 28 °C) came to 76.6 h; in data set [1] (pH 7.4, 37 °C) it was 19.1 h; in data set [1] (pH 7.4, 46 °C) it was 9.4 h; in data set [1] (pH 7.4, 55 °C), 3.0 h. Moreover, in data set [1] (pH 7.4, Arrhenius, slope of ln k1 vs 1/T (28-55 °C)), the “activation Gibbs free energy of the rate-determining initial step (succinimide formation), ∆G‡(1)” value was determined as 20.9 kcal/mol. In data set [1] (pH 7.4, Arrhenius, slope of ln k2 vs 1/T (28-55 °C)), the “change in Gibbs free energy of the β-Asp formation step, ∆G‡(2)” value stood at 20.5 kcal/mol.

Consider `CNC(C)=O` [N-methylacetamide], for which, in data set [2], the “pKa, deprotonation of the amide group” value is listed as 18.

B1: native ribonuclease A: native ribonuclease A, compared with its reduced and unfolded forms (protein, UniProt P61823 27-150, looked up)
Ribonuclease pancreatic: KETAAAKFERQHMDSSTSAASSSNYCNQMMKSRNLTKDRCKPVNTFVHESLADVQAVCSQKNVACKNGQTNCYQSYSTMSITDCRETGSSKYPNCAYKTTQANKHIIVACEGNPYVPVHFDASV
As to B1, the “times less prone to asparagine isomerisation than its reduced and unfolded forms” value in data set [3] is reported as ~ 30 times.
